Key:
MOLT-4 = assay: Growth inhibition of human MOLT4 cells after 48 hrs by sulforhodamine B assay; format: functional; conditions: MOLT-4, 48 h
Method in brief: (§1)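 NCI 60 human cancer cell line screen run at the National Cancer Institute. Cells had 48 h continuous exposure, and proliferation was read by sulforhodamine B staining. GI50 (50% growth inhibition) was taken from dose–response curves.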

Mus musculus [1] = assay: Toxicity in DBA2 mouse assessed as change in color, weight and size in liver at 75 mg/kg, ip QD administered on alternate days for 17 days measured on day 23 relative to control; format: organism-based; design: dose 75 mg/kg, route intraperitoneal; conditions: in vivo, 408 h
Method in brief: (§2)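 Healthy female DBA2 mice, 5–7 weeks old, five per group, received 75 mg/kg ip on days 1, 5, 9, 13 and 17. Vehicle was PET (PEG400/ethanol/Tween 80, 6:3:1), 5% glucose and DMSO, with final ethanol 15% and DMSO 10%. Controls received 100 µL vehicle. Body weight was measured every other day. At sacrifice on day 23, blood counts (hematocrit, WBC, granulocytes, platelets) and liver, kidney and spleen appearance and weight were assessed.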

MCF7 = assay: Growth inhibition of human MCF7 cells after 48 hrs by sulforhodamine B assay; format: functional; conditions: MCF7, 48 h; method in brief: as §1
CAKI-1 = assay: Growth inhibition of human Caki1 cells after 48 hrs by sulforhodamine B assay; format: functional; conditions: CAKI-1, 48 h; method in brief: as §1
A549 = assay: Growth inhibition of human A549 cells after 48 hrs by sulforhodamine B assay; format: functional; conditions: A549, 48 h; method in brief: as §1
MDA-MB-435 = assay: Growth inhibition of human MDA-MB-435 cells after 48 hrs by sulforhodamine B assay; format: functional; conditions: MDA-MB-435, 48 h; method in brief: as §1
[2] = Growth inhibition of human […] cells after 48 hrs by sulforhodamine B assay; format: functional; method in brief: as §1
UACC-62 = assay: Growth inhibition of human UACC62 cells after 48 hrs by sulforhodamine B assay; format: functional; conditions: UACC-62, 48 h
Method in brief: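 Tested in the NCI 60 human cancer cell line panel. Cells were exposed continuously for 48 h and proliferation was read by sulforhodamine B staining. GI50 (concentration for 50% growth inhibition), TGI (total growth inhibition) and LC50 were taken from dose–response curves.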

Mus musculus [3] = assay: Toxicity in DBA2 mouse assessed as change in platelet count at 75 mg/kg, ip QD administered on alternate days for 17 days measured on day 23 relative to control; format: organism-based; design: dose 75 mg/kg, route intraperitoneal; conditions: in vivo, 408 h; method in brief: as §2

In the case of `COc1ccc(/C=C(/C(C)=O)c2cc(OC)c(OC)c(OC)c2)cc1O`, the GI50 (MOLT-4) was 316 nM, the TGI (MOLT-4; read-out: pTGI) was greater than 100000 nM and the Activity (Mus musculus [1]) was “Non-toxic”. For the same molecule, the GI50 (MCF7) was 195 nM, the TGI (MCF7; read-out: pTGI) was greater than 100000 nM and the GI50 (CAKI-1) was 186 nM. For the same molecule, the TGI (CAKI-1; read-out: pTGI (converted)) was 19500 nM, the GI50 (A549) was 468 nM and the TGI (A549; read-out: pTGI) was greater than 100000 nM. It also gave a GI50 (MDA-MB-435) of 25.7 nM, a TGI (MDA-MB-435; read-out: pTGI (converted)) of 75.9 nM and a GI50 [2] of 661 nM. It also gave a TGI ([2]; read-out: pTGI) greater than 100000 nM, a GI50 (UACC-62) of 151 nM and a TGI (UACC-62; read-out: pTGI) greater than 100000 nM. The Activity (Mus musculus [3]) was “Non-toxic”.

Reference: ChEMBL document CHEMBL1765023, “Acetyl analogs of combretastatin A-4: synthesis and biological studies” (Bioorg Med Chem, 2011)
